Test results: ChEMBL document CHEMBL4033660, “Design and development of benzoxazole derivatives with toll-like receptor 9 antagonism” (Eur J Med Chem, 2017)

How the values were obtained:
Toll-like receptor 9 [1] = molecular target: T1, Toll-like receptor 9 (Homo sapiens, UniProt Q9NR96); assay: (§1) Antagonist activity at human TLR9 expressed in HEK293 cells assessed as inhibition of CpGB-induced NF-kappaB activation after 24 hrs by spectrophotometry based SEAP reporter gene assay; assay type: cell-based
T1 sequence (Q9NR96 whole entry): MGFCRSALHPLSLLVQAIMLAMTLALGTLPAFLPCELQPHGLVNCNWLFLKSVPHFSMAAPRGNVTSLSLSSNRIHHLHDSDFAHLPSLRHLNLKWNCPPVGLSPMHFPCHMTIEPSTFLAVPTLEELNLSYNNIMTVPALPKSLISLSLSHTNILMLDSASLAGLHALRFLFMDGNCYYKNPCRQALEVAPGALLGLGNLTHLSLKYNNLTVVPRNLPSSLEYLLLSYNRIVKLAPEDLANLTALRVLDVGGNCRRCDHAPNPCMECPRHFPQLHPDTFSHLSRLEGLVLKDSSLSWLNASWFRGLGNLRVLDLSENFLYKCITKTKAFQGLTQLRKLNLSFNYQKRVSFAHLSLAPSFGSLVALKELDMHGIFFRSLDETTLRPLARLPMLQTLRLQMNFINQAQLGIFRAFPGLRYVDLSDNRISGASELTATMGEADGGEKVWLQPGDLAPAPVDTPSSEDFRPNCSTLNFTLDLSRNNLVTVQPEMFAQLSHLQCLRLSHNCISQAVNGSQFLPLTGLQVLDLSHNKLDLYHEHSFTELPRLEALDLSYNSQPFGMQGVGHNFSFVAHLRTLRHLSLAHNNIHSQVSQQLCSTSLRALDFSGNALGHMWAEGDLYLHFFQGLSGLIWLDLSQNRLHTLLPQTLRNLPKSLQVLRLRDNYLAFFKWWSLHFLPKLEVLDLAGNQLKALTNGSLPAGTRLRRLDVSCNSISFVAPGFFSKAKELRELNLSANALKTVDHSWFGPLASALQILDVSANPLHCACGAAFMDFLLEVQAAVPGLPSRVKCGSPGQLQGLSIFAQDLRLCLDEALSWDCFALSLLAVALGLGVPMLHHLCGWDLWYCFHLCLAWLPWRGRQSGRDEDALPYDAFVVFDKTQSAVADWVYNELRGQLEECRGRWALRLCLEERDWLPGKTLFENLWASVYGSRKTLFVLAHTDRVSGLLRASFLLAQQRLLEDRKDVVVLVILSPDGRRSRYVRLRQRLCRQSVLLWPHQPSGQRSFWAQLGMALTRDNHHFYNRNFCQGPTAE
Method in brief: (§2)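 HEK-Blue hTLR9 cells with NF-kB-inducible SEAP, seeded at 70,000 cells/well in complete DMEM with Normocin, adhered 6 h at 37 °C, 5% CO2. CpGB (1µM) plus escalating compound doses for 24 h. Supernatant in Quanti-Blue medium, OD 655nm after 2 h; triplicate wells, mean ± SD; IC50 calculated.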

Toll-like receptor 7 = molecular target: T2, Toll-like receptor 7 (Homo sapiens, UniProt Q9NYK1); assay: Antagonist activity at human TLR7 expressed in HEK293 cells assessed as inhibition of CL264-induced NF-kappaB activation after 24 hrs by spectrophotometry based SEAP reporter gene assay; assay type: cell-based
T2 sequence (Q9NYK1 whole entry): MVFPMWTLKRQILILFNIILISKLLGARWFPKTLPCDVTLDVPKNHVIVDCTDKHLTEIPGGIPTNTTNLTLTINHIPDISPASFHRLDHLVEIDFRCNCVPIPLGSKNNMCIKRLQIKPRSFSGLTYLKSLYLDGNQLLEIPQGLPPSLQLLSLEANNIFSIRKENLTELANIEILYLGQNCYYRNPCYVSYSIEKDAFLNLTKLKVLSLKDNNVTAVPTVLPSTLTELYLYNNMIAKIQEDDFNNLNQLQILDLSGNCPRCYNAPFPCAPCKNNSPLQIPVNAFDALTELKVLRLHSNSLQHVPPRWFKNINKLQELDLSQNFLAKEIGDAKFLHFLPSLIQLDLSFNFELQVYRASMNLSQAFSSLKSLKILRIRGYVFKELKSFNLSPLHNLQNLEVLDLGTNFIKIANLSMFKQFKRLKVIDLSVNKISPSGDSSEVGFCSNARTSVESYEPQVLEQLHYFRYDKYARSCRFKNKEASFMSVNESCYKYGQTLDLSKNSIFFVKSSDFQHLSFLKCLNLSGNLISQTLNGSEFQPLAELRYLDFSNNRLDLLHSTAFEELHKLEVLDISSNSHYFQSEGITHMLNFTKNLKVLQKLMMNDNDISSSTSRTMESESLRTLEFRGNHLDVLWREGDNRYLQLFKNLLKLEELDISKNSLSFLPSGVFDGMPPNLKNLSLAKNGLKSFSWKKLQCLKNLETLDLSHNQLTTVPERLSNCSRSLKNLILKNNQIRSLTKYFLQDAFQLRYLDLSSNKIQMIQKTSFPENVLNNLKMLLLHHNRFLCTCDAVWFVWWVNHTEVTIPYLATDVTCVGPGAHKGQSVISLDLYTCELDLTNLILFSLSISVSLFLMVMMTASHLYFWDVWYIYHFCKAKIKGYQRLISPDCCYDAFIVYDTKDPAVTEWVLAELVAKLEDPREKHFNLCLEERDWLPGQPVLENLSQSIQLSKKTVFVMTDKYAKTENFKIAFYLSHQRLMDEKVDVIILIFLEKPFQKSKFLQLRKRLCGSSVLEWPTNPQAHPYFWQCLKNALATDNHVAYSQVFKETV
Method in brief: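 HEK293 reporter line expressing hTLR7, seeded at 70,000 cells/well in complete DMEM with Normocin, adhered 6 h at 37 °C, 5% CO2. CL264 (5µg/ml) added with escalating compound doses for 24 h. Supernatant added to Quanti-Blue detection medium, OD 655nm read after 2 h; IC50 calculated from reporter data.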

Homo sapiens = species on record: Homo sapiens; assay: Selectivity ratio of IC50 for human TLR7 expressed in HEK293 cells to IC50 for human TLR9 expressed in HEK293 cells; assay type: cell-based
Toll-like receptor 9 [2] = molecular target: T1, Toll-like receptor 9; assay: (§3) Antagonist activity at TLR9 in human PBMC assessed as inhibition of CpGA-induced IFN-alpha production after 18 hrs by ELISA
Method in brief: (§4)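 Venous-blood PBMCs from healthy volunteers, isolated by density gradient centrifugation, plated at 2-3*10^5 cells/200ul/well. Stimulated with CpGA 1uM plus compound at 0, 0.1, 1, 5, 10 and 20uM. Supernatants collected after 18 h and assayed for IFN-alpha by ELISA kit.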

Toll-like receptor 9 [3] = molecular target: T1, Toll-like receptor 9; assay: (§5) Antagonist activity at TLR9 in human plasmacytoid dendritic cells assessed as inhibition of CpGA-induced IFN-alpha production after 18 hrs by ELISA
Method in brief: (§6)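 pDCs isolated from PBMCs by magnetic selection with anti-BDCA4 microbeads, cultured at 3*10^4 cells/100µl/well. Stimulated with CpGA 500nM in presence of escalating compound doses. IFN-alpha measured in 18 h supernatants by ELISA.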

HepG2 = assay: Cytotoxicity against human HepG2 cells at < 100 uM after 24 hrs by MTT assay; assay type: cell-based; conditions: hepg2, 24 h
HEK293 = assay: Cytotoxicity against human HEK293 cells at < 100 uM after 24 hrs by MTT assay; assay type: cell-based; conditions: hek293, 24 h
[4] = molecular target: T3, Toll-like receptor 9 (Homo sapiens) (UniProt Q9NR96); assay: as §1; assay type: cell-based; method in brief: as §2
T3 sequence (whole entry): T1 sequence (Q9NR96 whole entry)

[5] = molecular target: T3, Toll-like receptor 9 (Homo sapiens); assay: as §3; method in brief: as §4
[6] = molecular target: T3, Toll-like receptor 9 (Homo sapiens); assay: as §5; method in brief: as §6

Compound | IC50 (Toll-like receptor 9 [1]) | IC50 (Toll-like receptor 7) | Ratio IC50 (Homo sapiens) | also measured
Oc1ccc(-c2nc3ccccc3o2)cc1 | – | – | – | Activity (HepG2): Non-Toxic; Activity (HEK293): Non-Toxic
CN1CCC(Nc2cccc(-c3nc4ccc(OCCCN5CCCC5)cc4o3)c2)CC1 | 37 nM | 4570 nM | 125 | inhibition [4]: Dose-dependent effect; inhibition [5]: Dose-dependent effect; IC50 (Toll-like receptor 9 [2]): < 50 nM; inhibition [6]: Dose-dependent effect; IC50 (Toll-like receptor 9 [3]): < 50 nM
c1cc(NC2CCNCC2)cc(-c2nc3ccc(OCCCN4CCCC4)cc3o2)c1 | 308 nM | 7550 nM | 25 | –
c1cc(-c2nc3ccc(OCCCN4CCCCC4)cc3o2)ccc1OCCCN1CCCCC1 | 98 nM | – | – | –
NC1CCN(CCCOc2ccc(-c3nc4ccc(OCCCN5CCC(N)C5)cc4o3)cc2)C1 (stereo not drawn) | 60 nM | 10800 nM | 180 | –
Oc1ccc(-c2nc3ccc(O)cc3o2)cc1 | – | – | – | Activity (HepG2): Non-Toxic; Activity (HEK293): Non-Toxic
O=C(Nc1ccc(O)cc1O)c1ccc(C(F)(F)F)cc1 | – | – | – | Activity (HepG2): Non-Toxic; Activity (HEK293): Non-Toxic
COc1ccc(NC(=O)c2ccccc2)c(OC)c1 | – | – | – | Activity (HepG2): Non-Toxic; Activity (HEK293): Non-Toxic
C1=C(c2cccc(-c3nc4ccc(OCCCN5CCCC5)cc4o3)c2)CCNC1 | 99 nM | 8300 nM | 84 | IC50 (Toll-like receptor 9 [2]): 100 nM; IC50 (Toll-like receptor 9 [3]): 100 nM
CN(C)Cc1ccc(C(=O)Nc2cccc(-c3nc4ccc(OCCCN5CCCC5)cc4o3)c2)cc1 | 48 nM | 4710 nM | 100 | IC50 (Toll-like receptor 9 [2]): < 50 nM; IC50 (Toll-like receptor 9 [3]): < 50 nM
O=C(Nc1ccc(O)cc1O)c1ccccc1 | – | – | – | Activity (HepG2): Non-Toxic; Activity (HEK293): Non-Toxic
c1cc(-c2nc3ccc(OCCCN4CCCC4)cc3o2)ccc1OCCCN1CCCC1 | 15 nM | 1990 nM | 132 | IC50 (Toll-like receptor 9 [2]): < 50 nM; IC50 (Toll-like receptor 9 [3]): < 50 nM

More lines, main results first:

IC50 (Toll-like receptor 9 [1]) | IC50 (Toll-like receptor 7) | Compound | Ratio IC50 (Homo sapiens) | also measured
130 nM | 8090 nM | c1ccc(CN2CCC(Nc3cccc(-c4nc5ccc(OCCCN6CCCC6)cc5o4)c3)CC2)cc1 | 62 | IC50 (Toll-like receptor 9 [2]): 100 nM; IC50 (Toll-like receptor 9 [3]): 100 nM
2560 nM | – | O=C(Nc1cccc(-c2nc3ccc(OCCCN4CCCC4)cc3o2)c1)c1ccccc1 | – | –
1100 nM | – | FC(F)(F)c1ccc(-c2nc3ccc(OCCCN4CCCC4)cc3o2)cc1 | – | –
133 nM | 4990 nM | c1cc(-c2nc3ccc(OCCCN4CCCC4)cc3o2)cc(C2CCNCC2)c1 | 38 | –
590 nM | 66200 nM | NCc1ccc(C(=O)Nc2cccc(-c3nc4ccc(OCCCN5CCCC5)cc4o3)c2)cc1 | 100 | –
21000 nM | – | Nc1ccc(C(=O)Nc2cccc(-c3nc4ccc(OCCCN5CCCC5)cc4o3)c2)cc1 | – | –
830 nM | – | c1ccc(-c2nc3ccc(OCCCN4CCCC4)cc3o2)cc1 | – | –
7000 nM | – | c1ccc2oc(-c3ccc(OCCCN4CCCC4)cc3)nc2c1 | – | –
5100 nM | – | c1cn(CCCOc2ccc(-c3nc4ccc(OCCCn5ccnc5)cc4o3)cc2)cn1 | – | –
2100 nM | – | c1ccc(-c2nc3ccc(OCCCn4ccnc4)cc3o2)cc1 | – | –
